Bioassay records deposited in PubChem by The Scripps Research Institute Molecular Screening Center.
PRMT1 FP inh = PRMT1 methyltransferase inhibitors, primary screen, biochemical, fluorescence polarization | Protein arginine N-methyltransferase 1 (Homo sapiens), Q99873 | recombinant PRMT1, activity-based probe fluorescence polarization | inhibition, % at 2.79 µM | hit rate 1.3% among 370,000 | AID 652257, 2013;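 active = inhibition above about 21% made by adding two undisclosed values, limit read from the data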
TDP2 absorb = human TDP2 enzyme inhibitors, primary screen, biochemical, epi absorbance, recombinant enzyme. Tyrosyl-DNA phosphodiesterase 2 (Homo sapiens), O95551. inhibition, % at 12.8 µM. T5PNP hydrolysis, p-nitrophenol absorbance 415 nm. hit rate 0.34% among 370,000;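 active = inhibition above the mean of all tested compounds plus 3 SD, set per campaign, cut at about 25% in these data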;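 note: 0% = DMSO with enzyme and 100% = buffer with substrate but no TDP2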
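Material: recombinant human TDP2; quantity: TDP2 enzyme at 120 nM final; medium: Tris-HCl pH 7.5 with MgCl2; compound: single concentration, 12.8 µM nominal, with 1% DMSO; incubation: 2 h enzyme incubation at 37 °C; signal: epi absorbance; measure: percent inhibition; benchmarks: high control without enzyme, low control DMSO plus TDP2; repeats: singlicate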
SIAE inh = human SIAE inhibitors, primary screen, biochemical, fluorescence polarization, FP-Rh probe, 1536-well HTS. AID 1053197, 2014. SIAE FP-Rh probe binding. inhibition, % at 9.66 µM. hit rate 0.69% among 370,000;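 active = inhibition above a cutoff: mean of compounds within the control limits plus 3 SD of those, cut at about 17% in these data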;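 note: 0% = plate median of compound wells and 100% = probe without SIAE protein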
Target sequence (Q9HAT2 whole entry, looked up): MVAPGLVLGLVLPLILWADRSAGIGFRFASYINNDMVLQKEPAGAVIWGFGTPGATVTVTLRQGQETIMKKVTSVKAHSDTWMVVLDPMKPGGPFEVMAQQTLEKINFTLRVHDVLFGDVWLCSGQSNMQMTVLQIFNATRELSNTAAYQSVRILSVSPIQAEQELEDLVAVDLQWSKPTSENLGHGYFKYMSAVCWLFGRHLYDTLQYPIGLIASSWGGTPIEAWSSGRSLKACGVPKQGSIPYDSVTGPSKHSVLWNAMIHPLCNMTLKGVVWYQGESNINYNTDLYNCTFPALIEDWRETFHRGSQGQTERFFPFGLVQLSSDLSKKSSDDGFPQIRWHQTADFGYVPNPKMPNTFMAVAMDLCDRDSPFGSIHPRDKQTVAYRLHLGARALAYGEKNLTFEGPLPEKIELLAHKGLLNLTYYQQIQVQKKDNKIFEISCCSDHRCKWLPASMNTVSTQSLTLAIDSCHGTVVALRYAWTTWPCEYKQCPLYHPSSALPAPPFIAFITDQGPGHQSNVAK
MBD2 DNA inh = inhibitors of MBD2 binding to methylated DNA, primary screen, biochemical, TR-FRET, DNA-binding domain, human; Methyl-CpG-binding domain protein 2 (Homo sapiens), Q9UBB5; MBD2 binding to methylated oligonucleotide; inhibition, % at 4.4 µM; hit rate 0.31% among 370,000; in the data active = inhibition above about 13%
LEDGF integ inh = blockers of LEDGF/p75-dependent integrase strand transfer – biochemical, TR-FRET, high throughput, primary screen | hit rate 0.64% among 370,000 | inhibition, % at 3.7 µM | HIV-1 integrase (with human LEDGF/p75) | TR-FRET IN-LEDGF/p75 DNA integration, Eu/Cy5;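 active = inhibition above the screen-wide mean plus 3 SD, cut at about 13% in these data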;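 note: signal is the Cy5 over europium emission ratio at 671 and 618 nm; 0% = plate median of compound wells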
UHRF1 MBD2 ctr = UHRF1 methylated DNA binding inhibitors, primary screen, counter-screen for MBD2 inhibitor project, biochemical, TR-FRET, human UHRF1, single concentration; E3 ubiquitin-protein ligase UHRF1 (Homo sapiens), Q96T88; UHRF1 binding to methylated oligo; AID 687016, 2013; hit rate 0.75% among 370,000; inhibition, % at 4.4 µM; in the data active = inhibition above about 21%;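 note: UHRF1 SRA domain binding a hemimethylated CpG hairpin DNA probe; 0% = median of test compound wells and 100% = reference inhibitor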
TDP2 inh conf = human TDP2 enzyme inhibitors, retest, confirmation, biochemical, epi absorbance, recombinant enzyme | shares compounds with TDP2 absorb | absorbance read-out | inhibition, % at 12.8 µM | hit rate 22% among 1,100; in the data active = inhibition above about 25%;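 note: 0% = vehicle with enzyme and 100% = no enzyme buffer only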
IN multimer up = HIV-1 IN multimer formation enhancers, counter-screen for LEDGF/p75 integration inhibitor project, biochemical, TR-FRET; shares compounds with LEDGF integ inh; TR-FRET HIV-1 integrase multimerization; activation, % at 7.7 µM; hit rate 17% among 2,000; AID 1053131, 2014; in the data active = activation above about 8.9%
TRFRET interf = TR-FRET optical interference artefacts, confirmation, artefact control for LEDGF/p75-dependent integration inhibitor project, biochemical, HIV-1 IN multimerization; shares compounds with LEDGF integ inh; 2,000 tested, under 10 active; TR-FRET optical interference counterscreen; inhibition, % at 7.7 µM;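 active = inhibition above the mean over all tested compounds plus 3 SD, which no compound reached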;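 note: 0% = integrase with antibodies and DMSO and 100% = antibodies without integrase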
LEDGF integ conf = inhibitors of HIV-1 IN-LEDGF/p75 DNA integration, confirmation, biochemical, TR-FRET; shares compounds with LEDGF integ inh; TR-FRET LEDGF/p75-dependent HIV-1 integration; inhibition, % at 3.7 µM; hit rate 36% among 2,000; AID 1053136, 2014; in the data active = inhibition above about 14%
* = called active by the depositor; . = no result given. Sampled rows, rich in hits. Any-hit rate of the full collection: about 3.3%.

SMILES | PRMT1 FP inh | TDP2 absorb | SIAE inh | MBD2 DNA inh | LEDGF integ inh | UHRF1 MBD2 ctr | TDP2 inh conf | IN multimer up | TRFRET interf | LEDGF integ conf
COc1ccc(-n2c(C)cc(/C=N/Nc3nnc(C)n3N)c2C)cc1 | 7.2 | 73.3* | 5.2 | -2.4 | 48.6* | 8.9 | 14.0 | 3.4 | -11.9 | -2.5
NS(=O)(=O)c1ccc(NC2=CC(=O)C(=O)c3ccccc32)cc1 | 15.8 | 60.9* | 5.1 | -12.0 | 31.9* | 8.4 | 63.1* | 6.4 | -22.5 | 61.6*
Cc1nnc(N/N=C/c2ccco2)n1N | 1.6 | 68.9* | 3.9 | -9.3 | 42.8* | 4.0 | 6.5 | 4.7 | -23.6 | -3.4
Cc1cc(NC(=O)c2sc3ccccc3c2O)no1 | 17.4 | -5.2 | -57.6 | 0.0 | 1.6 | -2.0 | . | . | . | .
CCOc1ccc2[nH]c3c(NCCO)ncnc3c2c1 | 3.2 | 26.7* | 10.9 | 0.8 | -7.5 | -0.4 | 2.9 | . | . | .
CC1(C)CC(=O)C=C(Nc2ccccc2NC(=O)c2cc(Cl)ccc2F)C1 | -1.7 | -2.0 | -1.6 | 1.1 | 3.9 | 2.8 | . | . | . | .
O=S(=O)(c1ccc(Cl)s1)N1CCC(c2nc3ccccc3o2)CC1 | 3.6 | 5.7 | -1.7 | 2.6 | -1.3 | 2.0 | . | . | . | .
Nc1c(C(=O)N2CCOCC2)cnn1Cc1ccccc1 | 0.5 | -0.1 | 3.3 | 0.6 | -1.2 | 1.6 | . | . | . | .
Cc1cc(NC(=O)c2ccco2)ncc1NC(=O)CCc1ccccc1 | 0.1 | -12.1 | -3.6 | -2.6 | -0.7 | -3.3 | . | . | . | .
O=C(O)C(=Cc1ccncc1)c1cccc2ccccc12 | -1.8 | 4.2 | 6.7 | 3.2 | 2.0 | -0.5 | . | . | . | .
NS(=O)(=O)c1ccc(CCNC(=O)CCC(=O)c2cccs2)cc1 | 3.7 | -12.7 | -3.3 | 2.8 | -6.1 | 1.5 | . | . | . | .
N#CCCn1[nH]c(-c2ccccc2)cc1=O | 6.0 | 84.6* | 11.0 | 11.4 | 27.5* | 17.8 | 10.7 | 6.7 | -23.4 | 6.0
Cc1cc(NC2=CC(=O)C(=O)c3ccccc32)no1 | -1.2 | 29.2* | 7.6 | -10.8 | 15.7* | -7.3 | 69.2* | 4.5 | -15.9 | 51.9*
CN(C)CC(=O)N[C@@H]1C[C@@H]2O[C@@H](CO)CC[C@@H]2O[C@@H]1CCc1ccc(C#Cc2ccccc2)cc1 | 0.7 | 0.4 | 0.6 | -2.9 | -0.2 | 3.2 | . | . | . | .
CCCCCOc1ccc(CSCCNC(=S)Nc2ccccc2)cc1 | 0.7 | 36.6* | -2.6 | -5.6 | -3.7 | 0.3 | -1.9 | . | . | .
Nc1ccc(Br)c2cccnc12 | 5.9 | 47.0* | 4.4 | -15.4 | 54.1* | 4.1 | 40.9* | 1.2 | -4.4 | 52.9*
C=CCN(C(=O)[C@@H](C)[C@@H](O)c1ccc(Cl)cc1)c1ccccc1 | -5.1 | -3.3 | -1.8 | -3.7 | 4.4 | 0.7 | . | . | . | .
COc1ccc(N(C(=O)C(C)C)S(=O)(=O)c2cccs2)cc1 | 0.3 | 6.0 | -8.4 | 5.4 | -3.0 | 13.5 | . | . | . | .
O=C(Cc1ccccc1[N+](=O)[O-])NCC1(c2cccc3c2OCO3)OCCO1 | -0.9 | 27.1* | 6.6 | -0.2 | 3.2 | -0.8 | 4.8 | . | . | .
O=C(c1coc(=O)c(Br)c1)N1CCC(C(O)(c2ccccc2)c2ccccc2)CC1 | -3.9 | 2.6 | -2.5 | -3.8 | -1.0 | 1.5 | . | . | . | .
C=CCN(CC=C)C(=S)Nc1ccc2nsnc2c1 | 28.1* | 71.6* | -0.5 | -3.3 | 57.8* | 12.0 | 59.4* | -0.3 | 1.2 | -3.0
COc1cc(/C=C2\C(=O)N(c3ccc(NC(C)=O)cc3)N=C2c2ccccc2)ccc1O | 15.7 | 53.9* | 13.7 | 8.0 | 43.6* | 17.7 | 12.1 | 4.1 | -20.7 | -0.7
COCCNC(=O)c1onc(CSc2cccc(OC)c2)c1C(=O)NCCOC | 0.0 | 6.9 | -0.7 | 0.7 | -2.6 | 7.7 | . | . | . | .
CC(C)NC(=O)C(Cc1ccccc1)N1C(=O)c2ccccc2C1=O (stereo not drawn) | -0.6 | -22.8 | 2.3 | 0.7 | 2.5 | 4.4 | . | . | . | .
COc1cc(-c2oc3cc(O)cc(O)c3c(=O)c2O[C@@H]2O[C@H](COC3O[C@@H](C)[C@H](O)[C@@H](O)[C@H]3O)[C@@H](O)[C@H](O)[C@H]2O)ccc1O (stereo partly drawn) | 1.1 | 1.9 | 0.6 | -4.3 | 1.6 | -2.3 | . | . | . | .
SMILES | PRMT1 FP inh | TDP2 absorb | SIAE inh | MBD2 DNA inh | LEDGF integ inh | UHRF1 MBD2 ctr | TDP2 inh conf | IN multimer up | TRFRET interf | LEDGF integ conf
COc1cccc(/C=N/Nc2nnc(C)n2N)c1O | 1.1 | 41.1* | 5.9 | 3.6 | 47.6* | 10.1 | 1.2 | 1.8 | -9.0 | -1.4
O=C1N/C(=N/NC(=O)c2cccc3ccccc23)S/C1=C\c1ccccc1OCc1ccccc1 | -0.8 | -5.6 | 2.1 | -2.0 | 0.7 | -1.4 | . | . | . | .
Nn1cnnc1N/N=C\c1ccc(-c2ccccc2[N+](=O)[O-])o1 | 5.4 | 65.8* | 3.3 | -3.0 | 38.5* | 11.1 | 39.0* | 2.4 | -8.5 | 1.2
COc1ccccc1Nc1cc2cc(Br)ccc2c(=O)[nH]1 | 5.5 | 63.2* | 6.7 | -3.6 | 21.4* | 18.5 | 57.0* | 6.5 | -22.8 | 73.3*
COC[C@@H]1CCCN1c1cccc2c1S(=O)(=O)N(C1CC1)CC[C@@H](C)O2 | 5.5 | 2.8 | 3.4 | 4.2 | -2.6 | -2.8 | . | . | . | .
[O-][n+]1cccc2cccc(O)c21 | 2.0 | 4.7 | 5.9 | -5.2 | -4.0 | 2.0 | . | . | . | .
COc1cc(NC(=O)c2ccccc2)c(C)cc1NC(=O)CSc1nnc(-c2ccco2)n1Cc1ccco1 | -2.2 | 0.3 | -1.6 | -2.5 | -3.5 | -1.9 | . | . | . | .
O=C1CCC(c2ccccc2)c2ccccc21 (stereo not drawn) | -2.5 | 7.0 | 5.7 | -2.1 | -1.6 | 1.3 | . | . | . | .
CNc1cncc(-c2cccc(C(=O)NCCN(C)C)c2)n1 | 1.3 | -2.5 | 7.5 | -5.0 | -0.4 | -2.8 | . | . | . | .
